Data reported in ChEMBL document CHEMBL1125406, “Structure-activity relationships for inhibition of papain by peptide Michael acceptors” (J Med Chem, 1992).
Values belong to the compound of their own block, whether it stands above or below them.

What was measured:
Papain (Carica papaya) [1] = target: T1, Papain (Carica papaya) (UniProt P00784); assay: Compound was evaluated for papain inactivation. [I] is the inhibitor concentration; 30-450; assay type: functional
T1 sequence (whole entry): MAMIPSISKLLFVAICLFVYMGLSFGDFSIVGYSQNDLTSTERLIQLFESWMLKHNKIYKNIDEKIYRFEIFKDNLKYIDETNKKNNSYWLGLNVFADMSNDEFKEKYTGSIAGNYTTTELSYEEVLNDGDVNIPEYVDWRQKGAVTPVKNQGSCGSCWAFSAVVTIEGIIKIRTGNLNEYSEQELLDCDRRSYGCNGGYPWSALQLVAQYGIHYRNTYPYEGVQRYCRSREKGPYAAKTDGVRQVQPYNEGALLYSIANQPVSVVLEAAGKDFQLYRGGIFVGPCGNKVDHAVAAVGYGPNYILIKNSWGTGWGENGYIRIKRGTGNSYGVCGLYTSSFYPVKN
Outline: (§1)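 Mercurial papain activated with L-cysteine for 45 min at 25 °C in 50 mM phosphate, 1 mM EDTA, pH 6.2. Papain (0.11 μM) was incubated at 25 °C and pH 6.2, in 20% CH3CN, with excess inhibitor. Aliquots taken about every 10 min were diluted 10-fold into buffer containing 2 mM Cbz-Gly-ONp. Residual activity was read at 340 nm, corrected for spontaneous hydrolysis, and analysed by Kitz–Wilson plot.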

[2] = Compound was evaluated for the ratio of apparent inactivation rate constant k2 to apparent binding constant Ki; settings: read-out: k2 / Ki; outline: as §1
Papain (Carica papaya) [3] = target: T1, Papain (Carica papaya); assay: Compound was evaluated for papain inactivation. [I] is the inhibitor concentration; 0.05-1.08; assay type: functional; outline: as §1
Papain (Carica papaya) [4] = target: T1, Papain (Carica papaya); assay: Compound was evaluated for papain inactivation. [I] is the inhibitor concentration; 60-1000; assay type: functional; outline: as §1
Papain (Carica papaya) [5] = target: T1, Papain (Carica papaya); assay: Compound was evaluated for papain inactivation. [I] is the inhibitor concentration; 0.87-10; assay type: functional; outline: as §1
Papain (Carica papaya) [6] = target: T1, Papain (Carica papaya); assay: Compound was evaluated for papain inactivation. [I] is the inhibitor concentration; 0.07-0.58; assay type: functional; outline: as §1
Papain (Carica papaya) [7] = target: T1, Papain (Carica papaya); assay: Compound was evaluated for papain inactivation. [I] is the inhibitor concentration; 6-35; assay type: functional; outline: as §1
Papain (Carica papaya) [8] = target: T1, Papain (Carica papaya); assay: Compound was evaluated for papain inactivation. [I] is the inhibitor concentration; 80-160; assay type: functional; outline: as §1
Papain (Carica papaya) [9] = target: T1, Papain (Carica papaya); assay: Compound was evaluated for papain inactivation. [I] is the inhibitor concentration; 1.42-10; assay type: functional; outline: as §1
Papain (Carica papaya) [10] = target: T1, Papain (Carica papaya); assay: Compound was evaluated for papain inactivation. [I] is the inhibitor concentration; 60-500; assay type: functional; outline: as §1
Papain (Carica papaya) [11] = target: T1, Papain (Carica papaya); assay: Compound was evaluated for papain inactivation. [I] is the inhibitor concentration; 2-30; assay type: functional; outline: as §1
Papain (Carica papaya) [12] = target: T1, Papain (Carica papaya); assay: Compound was evaluated for papain inactivation. [I] is the inhibitor concentration; 1-8; assay type: functional; outline: as §1

Compound: COC(=O)/C=C/CNC(=O)[C@@H](CC(C)C)NC(C)=O
- I (Papain (Carica papaya) [3]): 0.056 mM
- kinact/KI [2]: 2.46 M⁻¹ s⁻¹

Compound: COC(=O)/C=C/CNC(=O)CCc1ccccc1
- I (Papain (Carica papaya) [5]): 0.87 mM
- kinact/KI [2]: 0.23 M⁻¹ s⁻¹

Compound: COC(=O)/C=C/CNC(=O)[C@@H](CCSC)NC(C)=O
- I (Papain (Carica papaya) [6]): 0.07 mM
- kinact/KI [2]: 2.06 M⁻¹ s⁻¹

Compound: COC(=O)/C=C/CNC(=O)C(Cc1ccccc1)NC(C)=O (stereo unspecified)
- kinact/KI [2]: 26.1 M⁻¹ s⁻¹
- I (Papain (Carica papaya) [7]): 6 µM

Compound: CC(=O)NC(Cc1ccccc1)C(=O)NC/C=C/c1ccc([N+](=O)[O-])cc1 (stereo unspecified)
- I (Papain (Carica papaya) [8]): 80 µM

Compound: COC(=O)/C=C/CNC(=O)c1ccccc1
- kinact/KI [2]: 0.05 M⁻¹ s⁻¹
- I (Papain (Carica papaya) [9]): 1.42 mM

Compound: CC(=O)NC(Cc1ccccc1)C(=O)NC/C=C/C#N (stereo unspecified)
- I (Papain (Carica papaya) [10]): 60 µM
- kinact/KI [2]: 1.7 M⁻¹ s⁻¹

Compound: CC(=O)NC(Cc1ccccc1)C(=O)NC/C=C/S(C)(=O)=O (stereo unspecified)
- I (Papain (Carica papaya) [11]): 2 µM
- kinact/KI [2]: 18.7 M⁻¹ s⁻¹

Next, values leading:

- I (Papain (Carica papaya) [1]): 30 µM
- kinact/KI [2]: 5 M⁻¹ s⁻¹
Compound: CC(=O)NC(Cc1ccccc1)C(=O)NC/C=C/C(=O)O (stereo unspecified)

- kinact/KI [2]: 1.1 M⁻¹ s⁻¹
- I (Papain (Carica papaya) [4]): 60 µM
Compound: CC(=O)NC(Cc1ccccc1)C(=O)NC/C=C/C(N)=O (stereo unspecified)

- kinact/KI [2]: 0.25 M⁻¹ s⁻¹
- I (Papain (Carica papaya) [12]): 1 mM
Compound: COC(=O)/C=C/CNC(=O)[C@H](Cc1ccccc1)NC(C)=O
